Tested on: U2OS
Assay: Multiplex assay against U2OS
Assay type: toxicity, cell-based
Details: human
Method in brief: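 At seeding, live cells were stained with Hoechst33342, BioTracker Green Microtubule Cytoskeleton Dye, MitoTracker Red and Annexin V Alexa Fluor 680. After compound addition they were imaged on a CQ1 microscope at 37°C and 5% CO2, and CellPathfinder machine-learning gating sorted them into Hoechst high-intensity objects or normal cells, with normal cells further split into healthy, pyknosed or fragmented nuclei and pyknosed cells into mitotic or apoptotic. Tubulin, mitochondrial-mass and membrane-permeability phenotypes are given as per cents of cells with healthy nuclei.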

[1] = 12 h, 1 µM, compound concentration 1 uM, replicate 1
[2] = 12 h, 1 µM, compound concentration 1 uM, replicate 2
[3] = 12 h, 10 µM, compound concentration 10 uM, replicate 1
[4] = 12 h, 10 µM, compound concentration 10 uM, replicate 2
[5] = 24 h, 1 µM, compound concentration 1 uM, replicate 1
[6] = 24 h, 1 µM, compound concentration 1 uM, replicate 2
[7] = 24 h, 10 µM, compound concentration 10 uM, replicate 1
[8] = 24 h, 10 µM, compound concentration 10 uM, replicate 2

CN1CCN(C(=O)C(C)(C)c2ccc(C(=O)Nc3cn4cc(-c5cc(C(C)(C)C)cc(C(C)(C)C)c5)ccc4n3)cc2)CC1 [T3-CLK-N]
Population Apoptotic (%) [1]: 25% | Population Fragmented Nuclei (%) [1]: 8% | Population Healthy Nuclei (%) [1]: 81% | Population Hoechst High Intensity Objects (%) [1]: 8% | Population Membrane Permeable-Phenotype (%) [1]: 18% | Population Mitochondria Different-Phenotype (%) [1]: 20% | Population Mitotic Cells (%) [1]: 75% | Population Normal (%) [1]: 91% | Population Pyknosed Nuclei (%) [1]: 9% | Population Tubulin-Different-Phenotype (%) [1]: 18% | Total Cell Count [1]: 162 | Population Apoptotic (%) [2]: 28% | Population Fragmented Nuclei (%) [2]: 6% | Population Healthy Nuclei (%) [2]: 86% | Population Hoechst High Intensity Objects (%) [2]: 11% | Population Membrane Permeable-Phenotype (%) [2]: 14% | Population Mitochondria Different-Phenotype (%) [2]: 29% | Population Mitotic Cells (%) [2]: 71% | Population Normal (%) [2]: 88% | Population Pyknosed Nuclei (%) [2]: 6% | Population Tubulin-Different-Phenotype (%) [2]: 14% | Total Cell Count [2]: 72 | Population Apoptotic (%) [3]: 27% | Population Fragmented Nuclei (%) [3]: 5% | Population Healthy Nuclei (%) [3]: 87% | Population Hoechst High Intensity Objects (%) [3]: 3% | Population Membrane Permeable-Phenotype (%) [3]: 58% | Population Mitochondria Different-Phenotype (%) [3]: 20% | Population Mitotic Cells (%) [3]: 72% | Population Normal (%) [3]: 96% | Population Pyknosed Nuclei (%) [3]: 6% | Population Tubulin-Different-Phenotype (%) [3]: 34% | Total Cell Count [3]: 177 | Population Apoptotic (%) [4]: 50% | Population Fragmented Nuclei (%) [4]: 16% | Population Healthy Nuclei (%) [4]: 80% | Population Hoechst High Intensity Objects (%) [4]: 15% | Population Membrane Permeable-Phenotype (%) [4]: 56% | Population Mitochondria Different-Phenotype (%) [4]: 38% | Population Mitotic Cells (%) [4]: 50% | Population Normal (%) [4]: 84% | Population Pyknosed Nuclei (%) [4]: 3% | Population Tubulin-Different-Phenotype (%) [4]: 31% | Total Cell Count [4]: 120 | Population Apoptotic (%) [5]: 23% | Population Fragmented Nuclei (%) [5]: 9% | Population Healthy Nuclei (%) [5]: 80% | Population Hoechst High Intensity Objects (%) [5]: 9% | Population Membrane Permeable-Phenotype (%) [5]: 8% | Population Mitochondria Different-Phenotype (%) [5]: 14% | Population Mitotic Cells (%) [5]: 76% | Population Normal (%) [5]: 90% | Population Pyknosed Nuclei (%) [5]: 10% | Population Tubulin-Different-Phenotype (%) [5]: 15% | Total Cell Count [5]: 175 | Population Apoptotic (%) [6]: 33% | Population Fragmented Nuclei (%) [6]: 6% | Population Healthy Nuclei (%) [6]: 89% | Population Hoechst High Intensity Objects (%) [6]: 8% | Population Membrane Permeable-Phenotype (%) [6]: 13% | Population Mitochondria Different-Phenotype (%) [6]: 24% | Population Mitotic Cells (%) [6]: 66% | Population Normal (%) [6]: 91% | Population Pyknosed Nuclei (%) [6]: 4% | Population Tubulin-Different-Phenotype (%) [6]: 16% | Total Cell Count [6]: 97 | Population Apoptotic (%) [7]: 54% | Population Fragmented Nuclei (%) [7]: 9% | Population Healthy Nuclei (%) [7]: 83% | Population Hoechst High Intensity Objects (%) [7]: 2% | Population Membrane Permeable-Phenotype (%) [7]: 53% | Population Mitochondria Different-Phenotype (%) [7]: 27% | Population Mitotic Cells (%) [7]: 45% | Population Normal (%) [7]: 97% | Population Pyknosed Nuclei (%) [7]: 6% | Population Tubulin-Different-Phenotype (%) [7]: 39% | Total Cell Count [7]: 230 | Population Apoptotic (%) [8]: 50% | Population Fragmented Nuclei (%) [8]: 17% | Population Healthy Nuclei (%) [8]: 71% | Population Hoechst High Intensity Objects (%) [8]: 14% | Population Membrane Permeable-Phenotype (%) [8]: 48% | Population Mitochondria Different-Phenotype (%) [8]: 56% | Population Mitotic Cells (%) [8]: 50% | Population Normal (%) [8]: 85% | Population Pyknosed Nuclei (%) [8]: 10% | Population Tubulin-Different-Phenotype (%) [8]: 43% | Total Cell Count [8]: 144
